In ChEMBL document CHEMBL4007402 (J Med Chem, 2017) one finds GI50 and IC50 data, which are given here for three compounds.

For data set [1], the target named is Platelet-derived growth factor receptor beta (Homo sapiens) (UniProt P09619). The data set can be described thus: Inhibition of recombinant TEL-fused PDGFR-beta (unknown origin) expressed in mouse BAF3 cells assessed as growth inhibition after 72 hrs by CellTiter-Glo or CCK-8 assay. It counts as cell-based. The gist of the method: (§1)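 Isogenic murine BaF3 cells transformed with TEL-fused kinases, whose proliferation depends on the fused kinase, were used. Parental BaF3 cells served as the general selectivity counter-screen. The anti-proliferative read-out was reported as GI50.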
Platelet-derived growth factor receptor beta (Homo sapiens), sequence (P09619 whole entry, the tested form may be a part): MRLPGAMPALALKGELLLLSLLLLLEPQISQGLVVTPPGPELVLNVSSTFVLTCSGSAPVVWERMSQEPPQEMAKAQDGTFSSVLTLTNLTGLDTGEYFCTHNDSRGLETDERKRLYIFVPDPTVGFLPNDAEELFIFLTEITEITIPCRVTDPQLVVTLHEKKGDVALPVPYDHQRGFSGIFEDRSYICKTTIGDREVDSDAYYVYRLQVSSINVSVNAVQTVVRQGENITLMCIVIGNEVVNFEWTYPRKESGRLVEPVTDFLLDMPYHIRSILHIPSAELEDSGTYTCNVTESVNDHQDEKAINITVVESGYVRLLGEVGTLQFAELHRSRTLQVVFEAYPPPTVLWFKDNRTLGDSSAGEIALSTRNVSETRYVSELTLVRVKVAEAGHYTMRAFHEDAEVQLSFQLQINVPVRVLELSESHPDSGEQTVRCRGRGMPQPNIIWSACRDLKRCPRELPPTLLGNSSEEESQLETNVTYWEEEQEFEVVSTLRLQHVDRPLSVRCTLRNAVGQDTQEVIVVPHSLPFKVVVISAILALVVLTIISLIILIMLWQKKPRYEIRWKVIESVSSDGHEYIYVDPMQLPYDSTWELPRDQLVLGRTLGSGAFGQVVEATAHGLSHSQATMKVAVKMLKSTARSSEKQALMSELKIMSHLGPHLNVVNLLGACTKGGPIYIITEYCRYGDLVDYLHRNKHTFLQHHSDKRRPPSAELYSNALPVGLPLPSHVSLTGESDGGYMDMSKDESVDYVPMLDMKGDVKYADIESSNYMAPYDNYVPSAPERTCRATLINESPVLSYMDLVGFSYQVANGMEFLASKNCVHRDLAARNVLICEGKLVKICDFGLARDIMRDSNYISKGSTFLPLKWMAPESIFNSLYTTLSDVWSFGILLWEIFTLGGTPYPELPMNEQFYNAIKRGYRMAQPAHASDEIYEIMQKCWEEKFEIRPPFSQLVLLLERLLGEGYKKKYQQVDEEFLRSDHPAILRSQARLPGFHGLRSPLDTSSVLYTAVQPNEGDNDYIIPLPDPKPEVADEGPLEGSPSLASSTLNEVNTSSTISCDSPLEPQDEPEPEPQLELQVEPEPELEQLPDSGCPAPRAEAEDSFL

Data set [2] addresses Receptor-type tyrosine-protein kinase FLT3 (Homo sapiens) (UniProt P36888). As to the kind of experiment: Inhibition of recombinant TEL-fused FLT3 (unknown origin) expressed in mouse BAF3 cells assessed as growth inhibition after 72 hrs by CellTiter-Glo or CCK-8 assay. It counts as cell-based. The gist of the method: as §1
(In general: In ATP-based viability assays light output follows the ATP content of the culture.)

Data set [3] concerns the target Mast/stem cell growth factor receptor Kit (Homo sapiens) (UniProt P10721). The data set can be described thus: Inhibition of recombinant TEL-fused c-KIT (unknown origin) expressed in mouse BAF3 cells assessed as growth inhibition after 72 hrs by CellTiter-Glo or CCK-8 assay. It counts as cell-based. Summed up:
as §1

The target in data set [4] is Tyrosine-protein kinase ABL1 (Homo sapiens) (UniProt P00519). As to the kind of experiment: Inhibition of recombinant TEL-fused ABL (unknown origin) expressed in mouse BAF3 cells assessed as growth inhibition after 72 hrs by CellTiter-Glo or CCK-8 assay. It counts as cell-based. The gist of the method: as §1
Tyrosine-protein kinase ABL1 (Homo sapiens), sequence (P00519 whole entry, the tested form may be a part): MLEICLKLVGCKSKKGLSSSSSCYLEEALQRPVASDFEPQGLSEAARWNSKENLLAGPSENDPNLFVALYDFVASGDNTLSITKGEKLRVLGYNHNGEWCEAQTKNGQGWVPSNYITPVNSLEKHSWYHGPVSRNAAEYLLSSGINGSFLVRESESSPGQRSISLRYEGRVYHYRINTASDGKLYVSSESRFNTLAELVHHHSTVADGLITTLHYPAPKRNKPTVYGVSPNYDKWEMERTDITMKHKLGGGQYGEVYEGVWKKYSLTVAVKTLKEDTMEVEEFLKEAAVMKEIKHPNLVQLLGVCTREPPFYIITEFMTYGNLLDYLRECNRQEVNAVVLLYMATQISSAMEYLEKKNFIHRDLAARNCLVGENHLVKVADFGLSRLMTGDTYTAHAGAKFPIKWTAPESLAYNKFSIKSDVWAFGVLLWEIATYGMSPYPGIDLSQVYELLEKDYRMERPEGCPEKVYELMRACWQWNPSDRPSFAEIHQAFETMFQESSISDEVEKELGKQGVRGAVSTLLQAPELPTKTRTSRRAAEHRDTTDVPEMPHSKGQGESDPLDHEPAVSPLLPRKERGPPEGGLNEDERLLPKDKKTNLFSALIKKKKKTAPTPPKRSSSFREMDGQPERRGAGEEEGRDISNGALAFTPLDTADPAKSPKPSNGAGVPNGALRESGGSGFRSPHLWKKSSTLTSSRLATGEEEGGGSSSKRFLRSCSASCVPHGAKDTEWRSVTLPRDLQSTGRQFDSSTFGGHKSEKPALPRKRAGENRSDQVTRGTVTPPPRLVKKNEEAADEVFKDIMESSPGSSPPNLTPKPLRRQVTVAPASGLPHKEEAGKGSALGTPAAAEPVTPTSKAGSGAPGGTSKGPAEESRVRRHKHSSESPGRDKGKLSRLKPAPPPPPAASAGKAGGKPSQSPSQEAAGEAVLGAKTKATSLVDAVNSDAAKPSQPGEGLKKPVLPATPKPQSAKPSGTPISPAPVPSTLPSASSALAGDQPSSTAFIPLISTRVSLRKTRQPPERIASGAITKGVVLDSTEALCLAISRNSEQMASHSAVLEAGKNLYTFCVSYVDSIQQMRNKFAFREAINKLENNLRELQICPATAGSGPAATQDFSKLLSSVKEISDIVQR
Data set [5] has as its target Platelet-derived growth factor receptor alpha (Homo sapiens) (UniProt P16234). The data set can be described thus: Inhibition of recombinant TEL-fused PDGFR-alpha (unknown origin) expressed in mouse BAF3 cells assessed as growth inhibition after 72 hrs by CellTiter-Glo or CCK-8 assay. The class given is cell-based. The gist of the method: as §1
Data set [6] addresses Tyrosine-protein kinase Blk (Homo sapiens) (UniProt P51451). As to the kind of experiment: Inhibition of recombinant TEL-fused BLK (unknown origin) expressed in mouse BAF3 cells assessed as growth inhibition after 72 hrs by CellTiter-Glo or CCK-8 assay. It counts as cell-based. The gist of the method:
as §1

Data set [7] has as its target T1, Tyrosine-protein kinase JAK3 (Homo sapiens) (UniProt P52333).
T1 sequence (whole entry): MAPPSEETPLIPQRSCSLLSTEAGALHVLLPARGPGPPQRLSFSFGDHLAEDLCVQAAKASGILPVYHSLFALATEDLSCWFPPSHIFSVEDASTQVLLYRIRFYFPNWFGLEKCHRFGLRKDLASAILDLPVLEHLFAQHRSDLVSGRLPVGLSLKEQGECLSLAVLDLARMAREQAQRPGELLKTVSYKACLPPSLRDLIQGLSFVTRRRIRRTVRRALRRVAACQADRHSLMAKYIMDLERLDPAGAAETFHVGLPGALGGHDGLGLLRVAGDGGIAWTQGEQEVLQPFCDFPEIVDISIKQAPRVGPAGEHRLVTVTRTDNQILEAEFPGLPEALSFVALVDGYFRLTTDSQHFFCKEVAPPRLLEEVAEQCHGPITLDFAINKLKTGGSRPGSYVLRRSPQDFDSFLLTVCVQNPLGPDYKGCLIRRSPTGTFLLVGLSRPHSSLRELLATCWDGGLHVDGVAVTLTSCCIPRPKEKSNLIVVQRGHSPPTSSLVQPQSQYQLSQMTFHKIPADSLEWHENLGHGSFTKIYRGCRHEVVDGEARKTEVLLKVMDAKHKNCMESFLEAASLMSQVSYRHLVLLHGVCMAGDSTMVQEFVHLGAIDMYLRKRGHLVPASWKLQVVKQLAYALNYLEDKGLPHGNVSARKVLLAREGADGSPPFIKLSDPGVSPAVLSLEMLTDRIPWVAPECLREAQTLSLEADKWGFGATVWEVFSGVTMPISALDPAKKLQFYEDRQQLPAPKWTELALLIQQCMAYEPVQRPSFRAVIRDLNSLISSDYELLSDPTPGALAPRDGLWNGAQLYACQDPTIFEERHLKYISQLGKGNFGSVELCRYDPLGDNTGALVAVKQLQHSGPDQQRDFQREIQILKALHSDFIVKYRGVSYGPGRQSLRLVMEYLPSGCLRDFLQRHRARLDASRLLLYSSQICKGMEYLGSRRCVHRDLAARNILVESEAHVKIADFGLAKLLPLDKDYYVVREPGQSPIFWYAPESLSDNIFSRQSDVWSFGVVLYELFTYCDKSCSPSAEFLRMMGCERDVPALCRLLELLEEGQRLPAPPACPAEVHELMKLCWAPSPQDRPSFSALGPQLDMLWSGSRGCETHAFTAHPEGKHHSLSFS
The data set can be described thus: Inhibition of recombinant TEL-fused JAK3 (unknown origin) expressed in mouse BAF3 cells assessed as growth inhibition after 72 hrs by CellTiter-Glo or CCK-8 assay. The class given is cell-based. Summed up: as §1

For data set [8], the target named is T2, Cytoplasmic tyrosine-protein kinase BMX (Homo sapiens) (UniProt P51813).
T2 sequence (whole entry): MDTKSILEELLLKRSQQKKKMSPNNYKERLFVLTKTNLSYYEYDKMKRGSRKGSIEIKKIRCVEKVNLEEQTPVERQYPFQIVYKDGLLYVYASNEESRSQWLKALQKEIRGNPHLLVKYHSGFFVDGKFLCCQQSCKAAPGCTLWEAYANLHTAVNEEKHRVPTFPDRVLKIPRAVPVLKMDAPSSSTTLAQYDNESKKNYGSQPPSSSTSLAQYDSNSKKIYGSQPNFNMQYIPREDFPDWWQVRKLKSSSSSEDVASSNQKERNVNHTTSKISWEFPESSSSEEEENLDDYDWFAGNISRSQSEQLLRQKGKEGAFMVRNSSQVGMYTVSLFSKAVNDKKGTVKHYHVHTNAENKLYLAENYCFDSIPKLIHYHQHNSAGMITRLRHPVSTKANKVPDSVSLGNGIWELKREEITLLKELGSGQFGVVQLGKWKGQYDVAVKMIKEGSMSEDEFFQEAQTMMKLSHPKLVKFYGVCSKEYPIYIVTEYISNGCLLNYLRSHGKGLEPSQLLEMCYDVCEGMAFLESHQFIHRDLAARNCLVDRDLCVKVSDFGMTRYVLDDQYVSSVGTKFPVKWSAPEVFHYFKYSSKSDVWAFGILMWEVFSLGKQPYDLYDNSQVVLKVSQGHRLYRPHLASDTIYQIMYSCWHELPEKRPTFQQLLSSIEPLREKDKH

Data set [9] can be described thus: Growth inhibition of mouse BAF3 cells after 72 hrs by CellTiter-Glo or CCK-8 assay. The class given is cell-based. Summed up: as §1
The target of data set [10] is Epidermal growth factor receptor (Homo sapiens) (UniProt P00533). As to the kind of experiment: Inhibition of recombinant TEL-fused EGFR (unknown origin) expressed in mouse BAF3 cells assessed as growth inhibition after 72 hrs by CellTiter-Glo or CCK-8 assay. The class given is cell-based. Summed up: as §1
Data set [11] concerns the target Epithelial discoidin domain-containing receptor 1 (Homo sapiens, UniProt Q08345). The data set can be described thus: Inhibition of human GST-tagged DDR1 catalytic domain expressed in baculovirus expression system by LanthaScreen assay. Background: In TR-FRET formats the signal depends on donor and acceptor labels being close together.
Data set [12] deals with Tyrosine-protein kinase BTK (Homo sapiens, UniProt Q06187). The data set can be described thus: Inhibition of full-length recombinant human His-tagged BTK expressed in baculovirus expression system using Poly(4:1 Glu, Tyr) as substrate after 1 hr by ADP-Glo kinase assay. In general terms: In ADP-Glo the light output rises with the ADP produced.
Data set [13] deals with Mitogen-activated protein kinase 14 (Homo sapiens, UniProt Q16539). The data set can be described thus: Inhibition of full-length recombinant human GST-tagged p38alpha expressed in Escherichia coli by Z'-LYTE assay.

Platelet-derived growth factor receptor alpha (Homo sapiens), sequence (P16234 whole entry, the tested form may be a part): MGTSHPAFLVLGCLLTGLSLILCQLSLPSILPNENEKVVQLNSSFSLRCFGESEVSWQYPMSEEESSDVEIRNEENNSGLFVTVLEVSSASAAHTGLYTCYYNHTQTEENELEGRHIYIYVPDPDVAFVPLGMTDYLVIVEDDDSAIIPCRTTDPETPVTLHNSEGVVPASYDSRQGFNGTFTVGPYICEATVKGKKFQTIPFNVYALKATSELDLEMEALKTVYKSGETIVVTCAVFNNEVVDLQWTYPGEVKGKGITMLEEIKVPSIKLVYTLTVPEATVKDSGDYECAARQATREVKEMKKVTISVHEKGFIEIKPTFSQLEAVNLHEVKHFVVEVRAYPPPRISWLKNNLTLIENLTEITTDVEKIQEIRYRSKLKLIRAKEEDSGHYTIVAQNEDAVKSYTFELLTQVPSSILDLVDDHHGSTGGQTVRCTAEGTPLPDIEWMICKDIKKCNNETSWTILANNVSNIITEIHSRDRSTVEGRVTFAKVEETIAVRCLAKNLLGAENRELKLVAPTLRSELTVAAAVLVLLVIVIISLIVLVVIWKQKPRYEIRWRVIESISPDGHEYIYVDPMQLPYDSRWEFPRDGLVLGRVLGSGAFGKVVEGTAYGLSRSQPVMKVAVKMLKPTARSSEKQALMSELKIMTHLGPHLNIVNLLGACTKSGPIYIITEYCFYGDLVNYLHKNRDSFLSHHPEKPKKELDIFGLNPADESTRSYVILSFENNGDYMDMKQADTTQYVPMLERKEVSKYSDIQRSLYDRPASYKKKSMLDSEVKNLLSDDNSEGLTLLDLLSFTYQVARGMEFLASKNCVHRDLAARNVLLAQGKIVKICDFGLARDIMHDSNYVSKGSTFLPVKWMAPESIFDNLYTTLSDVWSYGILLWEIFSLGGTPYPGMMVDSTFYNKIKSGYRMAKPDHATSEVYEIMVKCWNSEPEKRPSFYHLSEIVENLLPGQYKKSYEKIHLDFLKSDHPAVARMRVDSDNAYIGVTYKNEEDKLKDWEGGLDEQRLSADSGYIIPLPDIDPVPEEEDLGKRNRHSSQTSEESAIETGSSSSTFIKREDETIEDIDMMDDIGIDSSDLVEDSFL
Receptor-type tyrosine-protein kinase FLT3 (Homo sapiens), sequence (P36888 whole entry, the tested form may be a part): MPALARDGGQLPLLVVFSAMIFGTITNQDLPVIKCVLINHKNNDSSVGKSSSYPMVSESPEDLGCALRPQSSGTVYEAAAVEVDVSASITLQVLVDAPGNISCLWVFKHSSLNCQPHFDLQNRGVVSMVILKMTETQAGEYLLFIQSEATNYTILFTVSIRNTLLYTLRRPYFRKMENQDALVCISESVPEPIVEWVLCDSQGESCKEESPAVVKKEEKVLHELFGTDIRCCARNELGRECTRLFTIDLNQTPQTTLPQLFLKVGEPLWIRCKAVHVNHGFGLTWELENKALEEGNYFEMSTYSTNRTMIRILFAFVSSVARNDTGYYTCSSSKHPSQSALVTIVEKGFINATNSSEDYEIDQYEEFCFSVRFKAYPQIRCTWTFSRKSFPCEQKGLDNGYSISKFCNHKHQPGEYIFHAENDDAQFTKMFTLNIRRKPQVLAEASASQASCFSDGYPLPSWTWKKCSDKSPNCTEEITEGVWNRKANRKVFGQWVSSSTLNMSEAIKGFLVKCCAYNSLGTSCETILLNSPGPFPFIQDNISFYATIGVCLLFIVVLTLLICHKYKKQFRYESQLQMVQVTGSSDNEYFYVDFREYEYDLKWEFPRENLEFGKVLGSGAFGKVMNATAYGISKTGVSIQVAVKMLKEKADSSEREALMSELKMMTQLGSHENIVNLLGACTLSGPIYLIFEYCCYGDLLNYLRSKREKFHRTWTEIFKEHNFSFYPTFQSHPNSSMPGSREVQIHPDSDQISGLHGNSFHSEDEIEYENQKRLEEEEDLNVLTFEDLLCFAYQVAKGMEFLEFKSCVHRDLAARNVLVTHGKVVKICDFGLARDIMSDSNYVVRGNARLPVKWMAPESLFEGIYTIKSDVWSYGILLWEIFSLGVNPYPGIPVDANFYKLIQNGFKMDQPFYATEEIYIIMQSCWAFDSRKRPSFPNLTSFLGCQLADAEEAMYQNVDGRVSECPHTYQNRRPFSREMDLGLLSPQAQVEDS
Tyrosine-protein kinase Blk (Homo sapiens), sequence (P51451 2-505 limits assumed): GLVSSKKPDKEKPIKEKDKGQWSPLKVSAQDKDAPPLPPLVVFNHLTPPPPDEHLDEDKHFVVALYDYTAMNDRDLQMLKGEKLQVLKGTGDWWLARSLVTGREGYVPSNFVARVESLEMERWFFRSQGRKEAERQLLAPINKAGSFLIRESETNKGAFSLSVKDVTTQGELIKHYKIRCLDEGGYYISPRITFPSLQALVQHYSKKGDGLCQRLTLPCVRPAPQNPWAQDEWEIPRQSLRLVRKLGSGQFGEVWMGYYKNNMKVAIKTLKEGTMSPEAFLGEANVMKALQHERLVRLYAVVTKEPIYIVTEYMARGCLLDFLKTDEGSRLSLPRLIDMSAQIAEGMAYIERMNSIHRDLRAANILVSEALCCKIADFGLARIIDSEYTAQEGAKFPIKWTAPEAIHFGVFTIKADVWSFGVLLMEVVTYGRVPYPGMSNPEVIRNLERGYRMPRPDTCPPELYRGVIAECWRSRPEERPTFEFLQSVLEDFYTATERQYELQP

The term GI50 denotes the concentration that inhibits growth by half. Turning to `C=CC(=O)Nc1cc(Nc2ncc(C(=O)Nc3cc(NC(=O)c4cccc(C(F)(F)F)c4)ccc3C)c(NC)n2)ccc1C`, the GI50 in data set [1] was 130 nM; in [2], greater than 10000 nM; in data set [3] it was 380 nM; in data set [4] it was 118 nM; in [5], 99 nM; in data set [6], 5900 nM. In addition, the GI50 was greater than 10000 nM in [7], 13 nM in [8] and greater than 10000 nM in data set [10]. Also, the GI50 at 72 h in data set [9] is greater than 10000 nM.

Consider `CCC(=O)Nc1cc(Nc2ncc(C(=O)Nc3cc(NC(=O)c4cccc(C(F)(F)F)c4)ccc3C)c(NC)n2)ccc1C`, for which the GI50 in data set [1] amounted to 59 nM; in [2] it was 8600 nM; in data set [3], 170 nM; in data set [4] it was 44 nM; in data set [5] it was 45 nM; in [6], 6500 nM. The GI50 in [7] is 8300 nM; in data set [8], 85 nM; in data set [10], greater than 10000 nM. Besides, in data set [9], the concentration for 50% growth inhibition (GI50) at 72 h is greater than 10000 nM.

By IC50 is commonly meant the concentration at which inhibition is half-maximal. For `CCC(=O)Nc1cc(Nc2ncc(C(=O)Nc3cc(NC(=O)c4cc(OC)c(OC)c(OC)c4)ccc3C)c(NC)n2)ccc1C`, the IC50 in data set [11] was 212 nM; in data set [12] it was greater than 10000 nM; in data set [13], 89 nM. Further, the GI50 in [1] is 790 nM; in [2] it was greater than 10000 nM; in [3], 2800 nM; in data set [4] it was 2510 nM; in [5], 370 nM; in [7], greater than 10000 nM. Besides, the figures for the GI50 in [8] and in data set [10] were 610 nM and greater than 10000 nM, respectively. Also, in [9], the GI50 at 72 h is greater than 10000 nM.
